{"data": "Measurements collected from several papers", "KIT T670I/V559D": "Mast/stem cell growth factor receptor Kit (KIT, Homo sapiens, UniProt P10721, T670I/V559D)", "KIT": "Mast/stem cell growth factor receptor Kit (KIT, Homo sapiens, UniProt P10721)", "KIT D816H": "Mast/stem cell growth factor receptor Kit (KIT, Homo sapiens, UniProt P10721, D816H)", "KIT A829P": "Mast/stem cell growth factor receptor Kit (KIT, Homo sapiens, UniProt P10721, A829P)", "KIT V559D": "Mast/stem cell growth factor receptor Kit (KIT, Homo sapiens, UniProt P10721, V559D)", "KIT autoinhibited": "Mast/stem cell growth factor receptor Kit, autoinhibited (KIT, Homo sapiens, UniProt P10721)", "KIT D816V": "Mast/stem cell growth factor receptor Kit (KIT, Homo sapiens, UniProt P10721, D816V)"}
{"Structure (SMILES)": "COc1cnc(Nc2cccc(S(N)(=O)=O)c2)nc1N1CCN(c2ccccc2)CC1", "target": "KIT T670I/V559D", "test": "binding, competition with immobilised ligand", "setting": "1 µM", "remaining binding [%]": 97}
{"Structure (SMILES)": "C[C@@H]1CN(c2ccc3ncc(-c4ccc5[nH]nc(C6CC6)c5c4)n3n2)C[C@H](C)O1", "target": "KIT", "test": "binding, competition with immobilised ligand", "setting": "0.5 µM", "remaining binding [%]": 50}
{"Structure (SMILES)": "CN1CCN(c2ccc(Nc3nccc(-c4ccccc4)n3)cc2C(F)(F)F)CC1", "target": "KIT D816H", "test": "binding", "setting": "10 µM", "remaining binding [%]": 17}
{"Structure (SMILES)": "CN(C)C(=O)Cn1cc(-c2nc(C3(c4ccc(-c5cnc(N)nc5)cc4)CC3)no2)cn1", "target": "KIT", "test": "cell-free assay, competition with immobilised ligand", "setting": "1 µM", "remaining binding [%]": 93}
{"Structure (SMILES)": "C[C@@H]1CCN(c2nccc(-c3cnn4ncccc34)n2)C1", "target": "KIT", "test": "binding", "setting": "1 µM", "remaining binding [%]": 100}
{"Structure (SMILES)": "O=C(NCc1ncc(C(F)(F)F)cc1Cl)c1ccc2c(c1)C1(CCS(=O)(=O)CC1)[C@H](C1CC1)N2S(=O)(=O)c1ccc(F)cc1", "target": "KIT A829P", "test": "cell-free assay, competition with immobilised ligand", "setting": "1 µM", "remaining binding [%]": 92}
{"Structure (SMILES)": "CCN1CCN(Cc2ccc(C(=O)Nc3ccc(C)c(Oc4ccc5c(c4)CC(=O)N5)c3)cc2C(F)(F)F)CC1", "target": "KIT T670I/V559D", "test": "binding, competition with immobilised ligand", "setting": "1 µM", "remaining binding [%]": 58}
{"Structure (SMILES)": "Cc1cnc(Nc2ccc(C(=O)N3CCC(N4CCCC4)CC3)cc2)nc1-c1cc2ccccc2s1", "target": "KIT V559D", "test": "binding, competition with immobilised ligand", "setting": "1 µM", "remaining binding [%]": 0.6}
{"Structure (SMILES)": "CC1CCCN1c1nccc(-c2cnn3ncccc23)n1 (stereo not drawn)", "target": "KIT A829P", "test": "binding", "setting": "1 µM", "remaining binding [%]": 89}
{"Structure (SMILES)": "O=C(Nc1c[nH]nc1C(=O)NC1CCNCC1)c1cc(F)cc(F)c1", "target": "KIT V559D", "test": "binding, competition with immobilised ligand", "setting": "1 µM", "remaining binding [%]": 100}
{"Structure (SMILES)": "C[C@H](NC(=O)c1cnc2n1[C@](C)(Cc1ccc(C#N)cc1)C(=O)N2c1cc(Cl)c(F)c(Cl)c1)C(=O)NC1(c2ccccn2)CC1", "target": "KIT D816H", "test": "cell-free assay, competition with immobilised ligand", "setting": "1 µM", "remaining binding [%]": 100}
{"Structure (SMILES)": "CN(CCCC(F)(F)F)c1nccc(-c2cnn3ncccc23)n1", "target": "KIT A829P", "test": "binding", "setting": "1 µM", "remaining binding [%]": 90}
{"Structure (SMILES)": "C[C@@H](c1ccc(-n2cnc3c(N)ncnc32)cc1)N1CCc2nn(C)c(Cc3ccccc3)c2C1=O", "target": "KIT autoinhibited", "test": "binding, competition with immobilised ligand", "setting": "0.1 µM", "remaining binding [%]": 97}
{"Structure (SMILES)": "CNC(=O)[C@@H]1CC[C@@H](n2c(-c3ccc4cnccc4c3)nc3ccc(C(=O)NCc4cccc(C(N)=O)c4)cc32)C1", "target": "KIT A829P", "test": "binding, competition with immobilised ligand", "setting": "1 µM", "remaining binding [%]": 100}
{"Structure (SMILES)": "NS(=O)(=O)c1cc(NC(=O)Cc2ccccc2)ccc1Oc1cccc(Cl)c1", "target": "Mast/stem cell growth factor receptor Kit (KIT, Homo sapiens, UniProt P10721, L576P)", "test": "cell-free assay, competition with immobilised ligand", "setting": "1 µM", "remaining binding [%]": 78}
{"Structure (SMILES)": "c1cnn2ncc(-c3ccnc(N4CCC45COC5)n3)c2c1", "target": "KIT D816V", "test": "binding", "setting": "1 µM", "remaining binding [%]": 93}
{"Structure (SMILES)": "O=C(NCCCN1CCOCC1)c1ccc(Nc2nccc(-c3cc4ccccc4s3)n2)cc1", "target": "KIT autoinhibited", "test": "binding, competition with immobilised ligand", "setting": "1 µM", "remaining binding [%]": 76}
{"Structure (SMILES)": "N[C@@H]1CCN(c2nccc(-c3cnn4ncccc34)n2)C1", "target": "KIT D816V", "test": "binding", "setting": "1 µM", "remaining binding [%]": 100}
{"Structure (SMILES)": "CCCOc1ccc([C@@H]2[C@@H](C(=O)O)[C@H](c3ccc4c(c3)OCO4)CN2CC(=O)Nc2c(CC)cccc2CC)cc1", "target": "Mast/stem cell growth factor receptor Kit (KIT, Homo sapiens, UniProt P10721, V559D/V654A)", "test": "cell-free assay, competition with immobilised ligand", "setting": "1 µM", "remaining binding [%]": 94}
{"Structure (SMILES)": "COc1ccnn2ncc(-c3ccnc(N(C)C)n3)c12", "target": "KIT", "test": "binding", "setting": "1 µM", "remaining binding [%]": 100}
{"Structure (SMILES)": "C[C@@]1(Cc2ccc(C#N)cc2)C(=O)N(c2cc(Cl)cc(Cl)c2)c2ncc(C(=O)NC3(c4nc(C5CCC5)no4)CC3)n21", "target": "KIT V559D", "test": "cell-free assay, competition with immobilised ligand", "setting": "1 µM", "remaining binding [%]": 99}
{"Structure (SMILES)": "Cc1cnn2ncc(-c3ccnc(N(C)C)n3)c2c1", "target": "KIT D816V", "test": "binding", "setting": "1 µM", "remaining binding [%]": 100}
{"Structure (SMILES)": "O=C(Nc1ccc(Oc2ccc(F)cc2)cc1)N1CCc2ncccc2[C@H]1c1ccc(F)cc1", "target": "KIT", "test": "cell-free assay, competition with immobilised ligand", "setting": "1 µM", "remaining binding [%]": 97}
{"Structure (SMILES)": "O=C(c1ccc(Nc2ncc(Cl)c(-c3cc4ccccc4s3)n2)cc1)N1CCC(N2CCCC2)CC1", "target": "KIT A829P", "test": "binding, competition with immobilised ligand", "setting": "1 µM", "remaining binding [%]": 19}
